Results: ChEMBL document CHEMBL1145248, “Design, new synthesis, and calcilytic activity of substituted 3H-pyrimidin-4-ones” (Bioorg Med Chem Lett, 2005)

target: T1, Extracellular calcium-sensing receptor (Homo sapiens, UniProt P41180); experiment: Inhibitory concentration was evaluated for in vitro calcilytic activity against human calcium receptor
T1 sequence (P41180 whole entry): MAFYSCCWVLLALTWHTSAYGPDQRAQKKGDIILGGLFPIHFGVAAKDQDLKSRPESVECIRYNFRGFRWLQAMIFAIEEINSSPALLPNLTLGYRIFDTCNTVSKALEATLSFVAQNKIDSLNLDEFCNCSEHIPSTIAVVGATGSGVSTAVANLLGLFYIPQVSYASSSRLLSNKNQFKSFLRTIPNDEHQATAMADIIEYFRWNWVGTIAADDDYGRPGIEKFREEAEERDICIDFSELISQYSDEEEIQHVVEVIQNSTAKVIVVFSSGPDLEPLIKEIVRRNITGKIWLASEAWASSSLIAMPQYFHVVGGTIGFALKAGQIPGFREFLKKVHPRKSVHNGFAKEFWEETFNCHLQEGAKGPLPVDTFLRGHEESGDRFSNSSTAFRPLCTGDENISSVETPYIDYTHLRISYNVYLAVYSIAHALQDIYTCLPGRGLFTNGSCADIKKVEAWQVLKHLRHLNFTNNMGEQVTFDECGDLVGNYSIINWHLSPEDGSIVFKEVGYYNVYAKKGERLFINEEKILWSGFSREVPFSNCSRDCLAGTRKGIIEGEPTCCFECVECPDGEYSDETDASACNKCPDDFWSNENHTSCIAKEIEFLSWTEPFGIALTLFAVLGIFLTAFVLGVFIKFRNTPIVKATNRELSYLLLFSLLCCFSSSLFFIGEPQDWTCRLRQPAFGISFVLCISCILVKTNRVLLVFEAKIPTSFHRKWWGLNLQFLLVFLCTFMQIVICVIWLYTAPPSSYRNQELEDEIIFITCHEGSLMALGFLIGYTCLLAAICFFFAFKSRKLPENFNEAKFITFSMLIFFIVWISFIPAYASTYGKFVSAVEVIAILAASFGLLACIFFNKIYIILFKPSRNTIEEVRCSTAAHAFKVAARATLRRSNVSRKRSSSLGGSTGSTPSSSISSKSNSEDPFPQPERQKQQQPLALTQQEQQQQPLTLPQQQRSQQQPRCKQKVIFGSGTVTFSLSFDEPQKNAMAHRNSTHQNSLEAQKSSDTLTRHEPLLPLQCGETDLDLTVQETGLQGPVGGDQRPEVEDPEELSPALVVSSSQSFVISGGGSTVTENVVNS
Procedure, shortened: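 HEK 293 4.0-7 cells stably expressing human CaR, loaded with fluo-3. Intracellular Ca2+ rise triggered by raising extracellular Ca2+ from 1.0 to 1.3 mM. Peak fluorescence normalized to the response without compound. Eight concentrations tested in duplicate, top concentration 30 µM. IC50 normalized to an internal reference standard run in parallel in each assay.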

Row | SMILES | IC50 [µM]
1 | CCc1c(C)nc(-c2ccccc2O)n(CCc2ccccc2F)c1=O | 0.097
2 | Cc1nc(-c2ccccc2O)n(CCc2cccc(F)c2)c(=O)c1C(C)C | 0.095
3 | CCCc1c(C)nc(-c2ccccc2O)n(CCc2cccc(F)c2)c1=O | 0.14
4 | Cc1cc(=O)n(CCc2cccc(F)c2)c(-c2ccccc2O)n1 | 1.1
5 | O=c1c2c(nc(-c3ccccc3O)n1CCc1cccc(F)c1)CCC2 | 0.2

Further lines, results first:

Row | IC50 [µM] | SMILES
6 | 0.8 | Cc1c(C(F)(F)F)nc(-c2ccccc2O)n(CCc2ccccc2)c1=O
7 | 0.1 | CCc1c(C)nc(-c2ccccc2O)n(CCc2ccccc2)c1=O
8 | 0.14 | O=c1c2c(nc(-c3ccccc3O)n1CCc1ccccc1)CCCC2
9 | 1.6 | Cc1cc(=O)n(CCc2ccccc2F)c(-c2ccccc2O)n1
10 | 0.2 | Cc1nc(-c2ccccc2O)n(CCc2ccccc2)c(=O)c1C
11 | 0.17 | Cc1nc(-c2ccccc2O)n(CCc2cccc(F)c2)c(=O)c1C
12 | 0.2 | O=c1c2c(nc(-c3ccccc3O)n1CCc1ccccc1)CCC2
13 | 1.9 | Cc1cc(=O)n(CCc2ccccc2)c(-c2ccccc2O)n1
